Consider 12 compounds from article PMC6044914 (ACS Omega, 2017).

≈ marks a conversion by molar mass, not a printed value. Read-outs that look alike come from different tables or passages of the source.

Data set [1] deals with M. tuberculosis H37Rv (London Pride). Briefly: microbe, parasite or virus in culture. The data set is classed as cell-based, Mycobacterium tuberculosis. As to conditions: for MIC: Mycobacterium tuberculosis, H37RV; for activity against M. tuberculosis (in words): SAR discussion.
The test system of the next data set is Vero cells. Conditions: for TC50: African green monkey.
Data set [2] has as its system nonreplicating M. tuberculosis (nutrient starvation). Conditions: previous work; cited from earlier work.
The conditions of data set [3]: rats; rapidly metabolized; cited from earlier work.
Data set [4] can be described thus: Pharmacokinetic profiling in the rat. The data set is classed as in vivo. As to conditions: plasma; for bioavailability: oral; for AUC: po.
In another data set the test system is E. coli DH5α. Kind of data set: Spectrum, MIC99 by serial dilution agar method. The data set is classed as cell-based. Conditions: Escherichia coli, read-out: MIC (μM) E. coli. The method, boiled down: (§1)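 Serial-dilution agar MIC99 with test compound in the agar. Organisms were grown on different media: B. subtilis Marburg on nutrient agar, E. coli DH5α and S. aureus RN4220 on LB agar, M. smegmatis mc2155 on Middlebrook 7H10 + 10% v/v OADC, P. aeruginosa BAA 47 PA0 on tryptic soy agar, S. cerevisiae Y187 on YPD agar. Late-log culture was plated and incubated at 37 °C until large colonies formed on no-compound plates. MIC99 is the lowest concentration giving <1% growth.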

The test system of the next data set is P. aeruginosa BAA 47 PA0. Kind of data set: Spectrum, MIC99 by serial dilution agar method. The data set is classed as cell-based. As to conditions: Pseudomonas aeruginosa, BAA47, read-out: MIC (μM) P. aeruginosa. The method, boiled down: as §1
Another data set has as its system B. subtilis Marburg. Kind of data set: Spectrum, MIC99 by serial dilution agar method. The data set is classed as cell-based. As to conditions: Bacillus subtilis, read-out: MIC (μM) B. subtilis. The method, boiled down: as §1
In a further data set the test system is S. aureus RN4220. Briefly: Spectrum, MIC99 by serial dilution agar method. The data set is classed as cell-based, Staphylococcus aureus. As to conditions: for MIC: Staphylococcus aureus, RN4220, read-out: MIC (μM) St. aureus. The method in brief:
as §1

Another data set has as its system S. cerevisiae Y187. Kind of data set: Spectrum, MIC99 by serial dilution agar method. Conditions: for MIC: Saccharomyces cerevisiae, Y187, read-out: MIC (μM) Sa. cerevisiae. Format: cell-based, Saccharomyces cerevisiae. The method, boiled down:
as §1

Data set [5] deals with replicating M. tuberculosis. Briefly: Kill kinetics in replicating conditions. As to conditions: for bactericidal activity against replicating M. tuberculosis (in words): aerobic conditions; for concentration at which bactericidal, replicating M. tuberculosis: bactericidal = at least 3 logs kill in 21 days. Format: cell-based, Mycobacterium tuberculosis.
The subject of a further data set is M. smegmatis mc^2155. Kind of data set: Spectrum, MIC99 by serial dilution agar method. Format: cell-based, Mycobacterium smegmatis. The method, boiled down: as §1
Data set [6] deals with nonreplicating M. tuberculosis (nutrient starvation). Kind of data set: Kill kinetics under starvation. Format: cell-based, Mycobacterium tuberculosis. As to conditions: for concentration at which bactericidal, nonreplicating M. tuberculosis: concentrations as low as.

Regarding `CC(=O)Oc1ccccc1C(=O)Nc1ncc([N+](=O)[O-])s1` [compound 1, 2-(5-Nitrothiazol-2-ylcarbamoyl)phenyl Acetate, reference compound], the MIC in [1] (120 h) and in [1] (read-out: minimum inhibitory concentration (MIC)) was 14 µM throughout. For the same compound, the “TC50” value with Vero cells is over 20 µM. Besides, the “activity against nonreplicating or persistent M. tuberculosis (in words)” value in data set [2] is on record as “good activity”. Besides, the “detection in plasma or urine” value in data set [3] is “not detectable”.
As a reminder, the Vd is the apparent volume that relates the amount in the body to the concentration in plasma or blood. As a reminder, the clearance is the rate of elimination divided by the concentration. In general, bioavailability refers to dose-corrected exposure relative to a reference, in per cent. As a reminder, the AUC is concentration integrated over time. The compound `O=C(Nc1ncc([N+](=O)[O-])s1)c1ccccc1O` [compound 2, 2-Hydroxy-N-(5-nitrothiazol-2-yl)benzamide, reference compound] gave an MIC in data set [1] (120 h) of 20 µM (≈ 5.3 µg/mL). For the same compound, in data set [4], the Vd was 0.698 ± 0.327 L/kg, the clearance worked out at 57.5 ± 3.3 mL/min/kg, the bioavailability stood at 5.8 ± 0.1% and the AUC is 167 ± 10 ng·h/mL. Besides, in the data set with Vero cells, the “TC50” value was over 20 µM.
On to `O=C(Nc1ncc([N+](=O)[O-])s1)c1ccccc1` [compound 4, N-(5-nitrothiazol-2-yl)benzamide], for which, in data set [4], the Vd amounted to 0.18 ± 0.006 L/kg, the clearance amounted to 6.1 ± 0.5 mL/min/kg and the bioavailability was determined as 63.5 ± 6.9%.
In the case of `CCC(C)(C)C(=O)Oc1ccccc1C(=O)Nc1ncc([N+](=O)[O-])s1` [compound 8, 2-((5-Nitrothiazol-2-yl)carbamoyl)phenyl 2,2-Dimethylbutanoate], the “improvement in activity relative to 1” value in data set [1] is 10 fold. Also, the MIC in data set [1] (120 h) is 1.4 ± 0.07 µM (≈ 0.509 µg/mL); in the data set on E. coli DH5α it was over 25 µM; in the data set on P. aeruginosa BAA 47 PA0, over 100 µM; in the data set with B. subtilis Marburg, 1 µM (≈ 0.363 µg/mL); with S. aureus RN4220, over 50 µM; with S. cerevisiae Y187 it was over 100 µM. Besides, the “activity against M. tuberculosis (in words)” value in data set [1] is on record as “showed activity”. Moreover, in data set [5], the “bactericidal activity against replicating M. tuberculosis (in words)” value was “rapidly bactericidal”. The “kill of replicating M. tuberculosis” value in data set [5] (in 7 days at 10× MIC) is over 4 log. Further, the “TC50” value in the data set with Vero cells worked out at 6.2 µM.
In data set [4], `Cc1cccc(C(=O)Nc2ncc([N+](=O)[O-])s2)c1O` [compound 13, 2-Hydroxy-3-methyl-N-(5-nitrothiazol-2-yl)benzamide] displayed a Vd of 0.16 ± 0.012 L/kg, a clearance of 8.96 ± 0.51 mL/min/kg and a bioavailability of 72.5 ± 18.4%.
For the compound `O=C(Nc1ncc([N+](=O)[O-])s1)c1ccccn1` [compound 19, N-(5-Nitrothiazol-2-yl)picolinamide], the MIC in data set [1] (120 h) was 2.4 ± 0.0071 µM (≈ 0.601 µg/mL); in the data set on E. coli DH5α, over 100 µM; in the data set with P. aeruginosa BAA 47 PA0, over 100 µM; in the data set on B. subtilis Marburg, 3.1 µM (≈ 0.776 µg/mL); with S. aureus RN4220, over 100 µM; with S. cerevisiae Y187, 12.5 µM (≈ 3.13 µg/mL). The “activity against M. tuberculosis (in words)” value in data set [1] was “improved activity”. The “susceptibility of M. smegmatis (in words)” value in the data set on M. smegmatis mc^2155 is reported as “sensitive”. In addition, the “susceptibility of S. cerevisiae (in words)” value with S. cerevisiae Y187 was “sensitive”. In addition, in data set [5], the “bactericidal activity against replicating M. tuberculosis (in words)” value is listed as “bactericidal”. Further, the “concentration at which bactericidal, replicating M. tuberculosis” value in data set [5] is given as at least 5 times the MIC. In [6], the “bactericidal activity under nonreplicating conditions (in words)” value was “bactericidal activity”. In [6], the “concentration at which bactericidal, nonreplicating M. tuberculosis” value is reported as at most 1.25 × MIC. Besides, the “TC50” value with Vero cells came out at 20 µM.
With `O=C(Nc1ncc([N+](=O)[O-])s1)C1CCCCC1` [compound 28, N-(5-Nitrothiazol-2-yl)cyclohexanecarboxamide], in data set [1], the MIC was over 20 µM and the “activity against M. tuberculosis (in words)” value is listed as “loss of activity”. Besides, in data set [4], the Vd was 0.68 ± 0.12 L/kg, the clearance was 69.8 ± 4.3 mL/min/kg, the bioavailability is 17.5 ± 4.2% and the AUC worked out at 418 ± 96 ng·h/mL.
In the case of `O=C(Nc1ccccc1)Nc1ncc([N+](=O)[O-])s1` [compound 37, 1-(5-Nitrothiazol-2-yl)-3-phenylurea], the MIC is 17 ± 4.2 µM (≈ 4.49 µg/mL) in [1]; over 100 µM with E. coli DH5α; over 100 µM in the data set with P. aeruginosa BAA 47 PA0; 50 µM (≈ 13.2 µg/mL) with B. subtilis Marburg; 50 µM (≈ 13.2 µg/mL) with S. aureus RN4220; over 100 µM in the data set on S. cerevisiae Y187. Further, in [1], the “activity against M. tuberculosis (in words)” value is on record as “comparable activity to the parent compound 1”. Besides, the “susceptibility of S. aureus (in words)” value in the data set with S. aureus RN4220 is given as “sensitive”. In [5], the “bactericidal activity against replicating M. tuberculosis (in words)” value was “bactericidal activity”. The “concentration at which bactericidal, replicating M. tuberculosis” value in data set [5] is “equivalent to the MIC”. Further, the “kill of replicating M. tuberculosis” value in data set [5] (in 21 days, at concentrations equivalent to the MIC) was “at least 3 logs”. Also, in data set [6], the “bactericidal activity under nonreplicating conditions (in words)” value is “bactericidal activity”. In data set [6], the “concentration at which bactericidal, nonreplicating M. tuberculosis” value is reported as at most 1.25 × MIC.
`O=C(Nc1ncc(C(=O)O)s1)c1ccccn1` [compound 51, 2-(Picolinamido)thiazole-5-carboxylic Acid]: in [1], the MIC was over 20 µM and the “activity against M. tuberculosis (in words)” value is “inactive”. In addition, the “TC50” value in the data set on Vero cells was over 50 µM.
For the compound `O=C(Nc1nc(-c2ccccn2)cs1)c1ccccn1` [compound 52, N-(4-(Pyridin-2-yl)thiazol-2-yl)picolinamide], in data set [1], the MIC was over 20 µM and the “activity against M. tuberculosis (in words)” value was “inactive”. Moreover, the “TC50” value in the data set on Vero cells came out at 15 µM.
Regarding `O=C(Nc1nc(-c2ccccn2)c([N+](=O)[O-])s1)c1ccccn1` [compound 53, N-(5-Nitro-4-(pyridin-2-yl)thiazol-2-yl)picolinamide], in [1], the MIC turned out to be 8.5 ± 2.1 µM (≈ 2.78 µg/mL) and the “activity against M. tuberculosis (in words)” value is “some activity”. Moreover, the “TC50” value in the data set on Vero cells was 6.4 µM. In addition, the “cytotoxicity (in words)” value in the data set with Vero cells (Vero cells) is reported as “cytotoxicity”.
Compound `CO[C@H]1/C=C/O[C@@]2(C)Oc3c(C)c(O)c4c(O)c(c(/C=N/N5CCN(C)CC5)c(O)c4c3C2=O)NC(=O)/C(C)=C\C=C\[C@H](C)[C@H](O)[C@@H](C)[C@@H](O)[C@@H](C)[C@H](OC(C)=O)[C@@H]1C` [rifampicin, reference compound] returned an MIC in data set [1] (120 h) of 0.004 µM (≈ 0.00329 µg/mL). In addition, in the data set on Vero cells, the “TC50” value is over 50 µM.
